According to ChEMBL document CHEMBL1156894, “Potent oxadiazole CGRP receptor antagonists for the potential treatment of migraine” (Bioorg Med Chem Lett, 2010):
≈ marks a conversion by molar mass, not a printed value.

Key:
[1] = target: T1, Calcitonin gene-related peptide type 1 receptor (Homo sapiens, UniProt O60894+Q16602); experiment: Antagonist activity at human recombinant CGRP receptor expressed in HEK293 cells assessed as inhibition of CGRP-stimulated increase of intracellular cAMP level in absence of human serum albumin; format: functional, cell-based
Outline: (§1)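 HEK 293 cells expressing human recombinant CGRP receptor; antagonism of CGRP-stimulated rise in intracellular cAMP measured, run with or without HSA; functional pKi (fpKi) derived. Values are means of two experiments unless otherwise footnoted.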

[2] = Aqueous solubility in fasted-state simulated intestinal fluid after 1 hr; format: physicochemical
Outline: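 Compound amount dissolved in fasted-state simulated intestinal fluid, read at the 1 h time point.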

[3] = Permeability across artificial membrane; format: ADME; settings: PAMPA; read-out: permeability
Outline: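 In vitro artificial membrane permeability assay (PAMPA).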

[4] = target: T1, Calcitonin gene-related peptide type 1 receptor; experiment: Antagonist activity at human recombinant CGRP receptor expressed in HEK293 cells assessed as inhibition of CGRP-stimulated increase of intracellular cAMP level in presence of human serum albumin; format: functional, cell-based; outline: as §1
[5] = Blood clearance in rat; format: ADME, organism-based
[6] = Bioavailability in rat at 10 mg/kg, po in 5% N-Methyl-2-pyrrolidone, 80% Poly(ethylene glycol400 diluted to volume with 20% vitamin E TPGS in water; format: ADME, organism-based; settings: in vivo
[7] = Tmax in rat at 10 mg/kg, po in 5% N-Methyl-2-pyrrolidone, 80% Poly(ethylene glycol400 diluted to volume with 20% vitamin E TPGS in water; format: ADME, organism-based; parameters: dose 10 mg/kg, route oral; settings: in vivo
Outline: (§2)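 Rats given 10 mg/kg orally, formulated at 2 mg/mL in 5% NMP, 80% PEG400 made up to volume with 20% Vitamin E TPGS in water. Blood concentration-time profile followed over about 5 h per rat, giving Cmax, Tmax and dose-normalised AUC.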

[8] = tested on: Rattus norvegicus; experiment: Dose normalized AUC in rat at 10 mg/kg, po in 5% N-Methyl-2-pyrrolidone, 80% Poly(ethylene glycol400 diluted to volume with 20% vitamin E TPGS in water; format: ADME, organism-based; parameters: dose 10 mg/kg, route oral; settings: in vivo; outline: as §2
[9] = Half life in rat at 1 mg/kg, iv; format: ADME, organism-based; parameters: dose 1 mg/kg, route intravenous; settings: in vivo
Outline: (§3)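 Intravenous dose of 1 mg/kg in rat; clearance and half-life derived from the blood profile.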

[10] = Cmax in rat at 10 mg/kg, po in 5% N-Methyl-2-pyrrolidone, 80% Poly(ethylene glycol400 diluted to volume with 20% vitamin E TPGS in water; format: ADME, organism-based; parameters: dose 10 mg/kg, route oral; settings: in vivo; outline: as §2
[11] = Clearance in rat at 1 mg/kg, iv; format: ADME, organism-based; parameters: dose 1 mg/kg, route intravenous; settings: in vivo; outline: as §3
[12] = tested on: Rattus norvegicus; experiment: Liver blood flow in rat at 1 mg/kg, iv; format: ADME, organism-based; parameters: dose 1 mg/kg, route intravenous; settings: in vivo
[13] = Tmax in rat at 10 mg/kg, po in 1% methylcellulose; format: ADME, organism-based; parameters: dose 10 mg/kg, route oral; settings: in vivo
Outline: (§4)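 Oral dosing to rats at 10 mg/kg as a 2 mg/mL suspension in 1% (w/v) aqueous methylcellulose. Blood concentrations followed over about 6 h, giving Cmax, Tmax and dose-normalised AUC.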

[14] = Cmax in rat at 10 mg/kg, po in 1% methylcellulose; format: ADME, organism-based; parameters: dose 10 mg/kg, route oral; settings: in vivo; outline: as §4
[15] = tested on: Rattus norvegicus; experiment: Dose normalized in rat at 10 mg/kg, po in 1% methylcellulose; format: ADME, organism-based; parameters: dose 10 mg/kg, route oral; settings: in vivo; outline: as §4
[16] = Bioavailability in rat at 10 mg/kg, po in 1% methylcellulose; format: ADME, organism-based; settings: in vivo

T1 sequence (Q16602 whole entry, one chain of several): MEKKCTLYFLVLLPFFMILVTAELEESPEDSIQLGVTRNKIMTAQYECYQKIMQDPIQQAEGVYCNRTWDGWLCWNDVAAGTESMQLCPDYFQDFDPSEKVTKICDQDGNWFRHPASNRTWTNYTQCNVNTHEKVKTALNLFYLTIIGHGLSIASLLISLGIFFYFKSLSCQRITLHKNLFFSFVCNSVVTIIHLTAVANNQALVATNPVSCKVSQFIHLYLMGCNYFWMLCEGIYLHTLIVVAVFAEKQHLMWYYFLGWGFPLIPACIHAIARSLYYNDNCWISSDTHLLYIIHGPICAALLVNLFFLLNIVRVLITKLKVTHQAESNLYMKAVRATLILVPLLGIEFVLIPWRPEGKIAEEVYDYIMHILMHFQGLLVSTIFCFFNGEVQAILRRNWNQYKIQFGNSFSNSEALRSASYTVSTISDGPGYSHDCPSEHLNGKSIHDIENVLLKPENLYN

## O=C(Cc1nnc(-c2cc(-c3ccccc3)cc(N3CCOCC3)c2)o1)N1CCC(n2c(=O)[nH]c3ncccc32)CC1
[1]
  Ki: 200 nM

## O=C(Cc1nnc(-c2cc(Cl)cc(C3CCN(CC(F)F)CC3)c2)o1)N1CCC(n2c(=O)[nH]c3ncccc32)CC1
[1]
  Ki: 3.98 nM
[2]
  solubility at 1 h: 10 µg/mL (≈ 17.1 µM)
[3]
  Papp: 20 ×10⁻⁶ cm/s
[4]
  Ki: 79.4 nM
[5]
  clearance: 67 mL/min/kg

## O=C(Cc1nnc(-c2cc(Cl)ccc2Cl)o1)N1CCC(n2c(=O)[nH]c3ncccc32)CC1
[1]
  Ki: 126 nM

## O=C(Cc1nnc(-c2c(Cl)cccc2Cl)o1)N1CCC(n2c(=O)[nH]c3ncccc32)CC1
[1]
  Ki: 794 nM

## O=C(Cc1nnc(-c2cccc(Cl)c2)o1)N1CCC(n2c(=O)[nH]c3ncccc32)CC1
[1]
  Ki: 316 nM

## O=C(Cc1nnc(-c2cc(Cl)cc(C(F)(F)F)c2)o1)N1CCC(n2c(=O)[nH]c3ncccc32)CC1
[6]
  bioavailability: 20%
[1]
  Ki: 3.98 nM
[7]
  Tmax: 1.5 h
[8]
  AUC: 6.3 kg·min/L
[9]
  half-life: 0.5 h
[10]
  Cmax: 700 nM
[11]
  clearance: 33 mL/min/kg
[12]
  LBF: 40%

## O=C(Cc1nnc(-c2ccc(Cl)cc2)o1)N1CCC(n2c(=O)[nH]c3ncccc32)CC1
[1]
  Ki: 1000 nM

## O=C(Cc1nnc(-c2cc(Cl)cc(-c3ccccc3)c2)o1)N1CCC(n2c(=O)[nH]c3ncccc32)CC1
[1]
  Ki: 2.51 nM

## O=C(Cc1nnc(-c2cc(Cl)cc(N3CCOCC3)c2)o1)N1CCC(n2c(=O)[nH]c3ncccc32)CC1
[1]
  Ki: 6.31 nM
[2]
  solubility at 1 h: 40 µg/mL (≈ 76.3 µM)
[3]
  Papp: 12 ×10⁻⁶ cm/s
[4]
  Ki: 126 nM
[5]
  clearance: 70 mL/min/kg

## COc1cc(OC)cc(-c2nnc(CC(=O)N3CCC(n4c(=O)[nH]c5ncccc54)CC3)o2)c1
[1]
  Ki: 50.1 nM

## O=C(Cc1nnc(-c2cc(F)cc(Cl)c2)o1)N1CCC(n2c(=O)[nH]c3ncccc32)CC1
[1]
  Ki: 25.1 nM

## O=C(Cc1nnc(-c2cc(Cl)cc(Br)c2)o1)N1CCC(n2c(=O)[nH]c3ncccc32)CC1
[1]
  Ki: 12.6 nM

## O=C(Cc1nnc(-c2cc(C(F)(F)F)cc(C(F)(F)F)c2)o1)N1CCC(n2c(=O)[nH]c3ncccc32)CC1
[1]
  Ki: 25.1 nM

## CN1CCN(c2cc(Cl)cc(-c3nnc(CC(=O)N4CCC(n5c(=O)[nH]c6ncccc65)CC4)o3)c2)CC1
[1]
  Ki: 5.01 nM
[2]
  solubility at 1 h: 210 µg/mL (≈ 391 µM)
[3]
  Papp: < 0.3 ×10⁻⁶ cm/s
[4]
  Ki: 25.1 nM
[5]
  clearance: 72 mL/min/kg

## O=C(Cc1nnc(-c2ccccc2Cl)o1)N1CCC(n2c(=O)[nH]c3ncccc32)CC1
[1]
  Ki: 501 nM

## CN1CCC(c2cc(Cl)cc(-c3nnc(CC(=O)N4CCC(n5c(=O)[nH]c6ncccc65)CC4)o3)c2)CC1
[1]
  Ki: 3.98 nM
[2]
  solubility at 1 h: 531 µg/mL (≈ 991 µM)
[3]
  Papp: 2.2 ×10⁻⁶ cm/s
[4]
  Ki: 20 nM

## Cc1ncc(-c2cc(Cl)cc(-c3nnc(CC(=O)N4CCC(n5c(=O)[nH]c6ncccc65)CC4)o3)c2)n1C
[1]
  Ki: 1.58 nM
[2]
  solubility at 1 h: 390 µg/mL (≈ 732 µM)
[3]
  Papp: < 0.3 ×10⁻⁶ cm/s
[4]
  Ki: 100 nM
[5]
  clearance: 52 mL/min/kg

## COc1ccc(-c2ccccc2)cc1CC(=O)N1CCC(n2c(=O)[nH]c3ncccc32)CC1
[1]
  Ki: 2510 nM

## O=C(Cc1nnc(-c2cc(Cl)cc(Cl)c2)o1)N1CCC(n2c(=O)[nH]c3ncccc32)CC1
[1]
  Ki: 15.8 nM

## Cc1cc(C)cc(-c2nnc(CC(=O)N3CCC(n4c(=O)[nH]c5ncccc54)CC3)o2)c1
[1]
  Ki: 25.1 nM

## CN(C)CCOc1cc(Cl)cc(-c2nnc(CC(=O)N3CCC(N4CCc5ccccc5NC4=O)CC3)o2)c1
[1]
  Ki: 12.6 nM
[2]
  solubility at 1 h: 120 µg/mL (≈ 217 µM)
[9]
  half-life: 1.9 h
[3]
  Papp: 18.5 ×10⁻⁶ cm/s
[4]
  Ki: 15.8 nM
[11]
  clearance: 50 mL/min/kg
[5]
  clearance: 50 mL/min/kg
[13]
  Tmax: 3 h
[14]
  Cmax: 250 nM
[15]
  AUC: 2.5 kg·min/L
[16]
  bioavailability: 14%

## O=C(Cc1nnc(-c2ccc(Cl)c(Cl)c2)o1)N1CCC(n2c(=O)[nH]c3ncccc32)CC1
[1]
  Ki: 251 nM

## O=C(Cc1nnc(-c2cccc(Cl)c2Cl)o1)N1CCC(n2c(=O)[nH]c3ncccc32)CC1
[1]
  Ki: 158 nM

## O=C(Cc1nnc(-c2ccccc2)o1)N1CCC(n2c(=O)[nH]c3ncccc32)CC1
[1]
  Ki: 200 nM

## COc1cc(Cl)cc(-c2nnc(CC(=O)N3CCC(n4c(=O)[nH]c5ncccc54)CC3)o2)c1
[1]
  Ki: 7.94 nM

## O=C(Cc1nnc(-c2cc(F)cc(F)c2)o1)N1CCC(n2c(=O)[nH]c3ncccc32)CC1
[1]
  Ki: 126 nM

## CN(C)CCOc1cc(Cl)cc(-c2nnc(CC(=O)N3CCC(n4c(=O)[nH]c5ncccc54)CC3)o2)c1
[1]
  Ki: 5.01 nM
[2]
  solubility at 1 h: 330 µg/mL (≈ 627 µM)
[3]
  Papp: 1.2 ×10⁻⁶ cm/s
[4]
  Ki: 50.1 nM

## Cc1cc(-c2nnc(CC(=O)N3CCC(n4c(=O)[nH]c5ncccc54)CC3)o2)cc(N2CCOCC2)c1
[1]
  Ki: 6.31 nM

## Cc1ccc(-c2cc(Cl)cc(-c3nnc(CC(=O)N4CCC(n5c(=O)[nH]c6ncccc65)CC4)o3)c2)cn1
[1]
  Ki: 2.51 nM
[2]
  solubility at 1 h: < 1 µg/mL
[3]
  Papp: 22 ×10⁻⁶ cm/s
[4]
  Ki: 126 nM

## CCN1CCC(c2cc(Cl)cc(-c3nnc(CC(=O)N4CCC(n5c(=O)[nH]c6ncccc65)CC4)o3)c2)CC1
[1]
  Ki: 3.16 nM
[2]
  solubility at 1 h: 565 µg/mL (≈ 1030 µM)
[3]
  Papp: 0.5 ×10⁻⁶ cm/s
[4]
  Ki: 15.8 nM
